Data published in ChEMBL document CHEMBL1926618, “Homosecoiridoids from the flower buds of Lonicera japonica” (2011).
Activity calls are given as the source filed them. The rule behind the calls is not given here.

Tests used:
[1] = Antiinflammatory activity in rat polymorphonuclear leukocytes assessed as inhibition of platelet-activating factor-induced glucuronidase release at 10 uM preincubated for 15 mins before challenge by spectrophotometry; type: functional
A549 = test: Cytotoxicity against human A549 cells at 10 uM after 96 hrs by MTT assay; type: functional, cell-based
BGC-823 = test: Cytotoxicity against human BGC823 cells at 10 uM after 96 hrs by MTT assay; type: functional, cell-based
MCF7 = test: Cytotoxicity against human MCF7 cells at 10 uM after 96 hrs by MTT assay; type: functional, cell-based
Bel-7402 = test: Cytotoxicity against human Bel7402 cells at 10 uM after 96 hrs by MTT assay; type: functional, cell-based
KETR3 = test: Cytotoxicity against human Ketr3 cells at 10 uM after 96 hrs by MTT assay; type: functional, cell-based
HCT-8 = test: Cytotoxicity against human HCT8 cells at 10 uM after 96 hrs by MTT assay; type: functional, cell-based
PC-12 = test: Neuroprotective activity against glutamate-induced neurotoxicity in rat PC12 cells at 10 uM preincubated for 24 hrs prior challenge measured after 24 hrs by MTT assay; type: functional, cell-based
Liver microsomes = test: Antioxidant activity against Fe2+-cystine induced lipid peroxidation in rat liver microsomes at 10 uM; type: functional; conditions: Microsome
[2] = biological target: T1, Tyrosine-protein phosphatase non-receptor type 1 (Homo sapiens) (UniProt P18031); test: Inhibition of GST-tagged human PTP1B PTPase activity using p-NPP as substrate at 10 uM after 10 mins by spectrophotometry
T1 sequence (whole entry): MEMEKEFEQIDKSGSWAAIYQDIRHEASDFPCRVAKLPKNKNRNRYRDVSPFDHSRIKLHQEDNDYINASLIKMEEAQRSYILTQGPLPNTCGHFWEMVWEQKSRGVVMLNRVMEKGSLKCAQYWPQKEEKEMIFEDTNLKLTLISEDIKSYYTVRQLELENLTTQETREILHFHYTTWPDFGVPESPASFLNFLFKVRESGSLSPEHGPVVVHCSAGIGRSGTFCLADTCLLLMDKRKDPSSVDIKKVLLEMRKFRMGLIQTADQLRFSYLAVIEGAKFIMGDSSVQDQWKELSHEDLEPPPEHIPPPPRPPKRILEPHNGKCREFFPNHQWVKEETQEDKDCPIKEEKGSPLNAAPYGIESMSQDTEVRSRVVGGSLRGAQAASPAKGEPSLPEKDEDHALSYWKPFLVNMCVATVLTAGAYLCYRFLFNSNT

[3] = test system: Human immunodeficiency virus 1; test: Antiviral activity against HIV1 infected in 293T cells at 10 uM pretreated for 15 mins prior infection measured after 48 hrs by luciferase reporter gene assay; type: functional, organism-based
[4] = biological target: Signal transducer and activator of transcription 3 (Homo sapiens) (UniProt P40763); test: Inhibition of STAT-3 activity in HELF cells at 10 uM; type: cell-based
Sequence of Signal transducer and activator of transcription 3 (Homo sapiens) (P40763 whole entry): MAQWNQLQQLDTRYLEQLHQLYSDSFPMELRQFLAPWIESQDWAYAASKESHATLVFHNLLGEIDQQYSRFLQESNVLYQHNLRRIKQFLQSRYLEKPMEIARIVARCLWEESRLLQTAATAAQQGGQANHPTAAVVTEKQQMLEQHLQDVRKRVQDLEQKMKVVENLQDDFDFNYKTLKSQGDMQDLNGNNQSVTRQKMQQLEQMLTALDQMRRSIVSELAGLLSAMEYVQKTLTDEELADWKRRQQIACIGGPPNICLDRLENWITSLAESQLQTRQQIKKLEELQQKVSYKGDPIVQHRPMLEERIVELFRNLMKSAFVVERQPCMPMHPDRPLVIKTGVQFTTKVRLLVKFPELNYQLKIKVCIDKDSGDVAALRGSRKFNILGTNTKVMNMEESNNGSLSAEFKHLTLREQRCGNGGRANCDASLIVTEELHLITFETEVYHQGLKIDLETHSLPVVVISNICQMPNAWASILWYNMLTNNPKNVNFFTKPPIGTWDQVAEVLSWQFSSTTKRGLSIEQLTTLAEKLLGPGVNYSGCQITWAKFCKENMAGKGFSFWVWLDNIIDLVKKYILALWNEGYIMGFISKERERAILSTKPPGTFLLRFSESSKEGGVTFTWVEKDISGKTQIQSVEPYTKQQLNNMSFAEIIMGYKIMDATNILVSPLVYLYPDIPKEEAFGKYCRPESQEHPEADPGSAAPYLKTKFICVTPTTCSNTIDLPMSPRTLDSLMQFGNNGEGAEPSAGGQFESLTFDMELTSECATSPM
In short: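 HELF cells grown in DMEM with 10% FCS under humidified 5% CO2, transfected with pSTAT-3-TA-luc firefly luciferase reporter plasmid by lipofectamine 2000. After 24 h, treated in 5% FBS with compound or DMSO for 24 h. Luciferase activity read in cell lysates by luminometer; activity expressed relative to DMSO-treated transfected cells set at 100%.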

| inhibition [2] | inhibition [4] [%] | SMILES | inhibition at 10 µM [1] [%] | Activity (A549) | Activity (BGC-823) | Activity (MCF7) | Activity (Bel-7402) | Activity (KETR3) | Activity (HCT-8) | Activity (PC-12) | Activity (Liver microsomes) | Activity [3] |
| --- | --- | --- | --- | --- | --- | --- | --- | --- | --- | --- | --- | --- |
| inactive |  | C=C[C@H]1[C@H](O[C@@H]2O[C@H](CO)[C@@H](O)[C@H](O)[C@H]2O)OC=C(C(=O)[O-])[C@H]1/C=C/c1ccc[n+](CCCC(=O)O)c1 [LONIJAPOSIDE M] | < 30 | inactive | inactive | inactive | inactive | inactive | inactive | inactive | inactive | inactive |
| inactive |  | C=C[C@H]1[C@H](O[C@@H]2O[C@H](CO)[C@@H](O)[C@H](O)[C@H]2O)OC=C(C(=O)[O-])[C@H]1/C=C/c1ccc[n+](CCC(=O)O)c1 [LONIJAPOSIDE L] | < 30 | inactive | inactive | inactive | inactive | inactive | inactive | inactive | inactive | inactive |
| inactive |  | C=C[C@H]1[C@H](O[C@@H]2O[C@H](CO)[C@@H](O)[C@H](O)[C@H]2O)OC=C(C(=O)OC)[C@H]1/C=C/c1ccc[n+](CCCC(=O)[O-])c1 [LONIJAPOSIDE N] | < 30 | inactive | inactive | inactive | inactive | inactive | inactive | inactive | inactive | inactive |
| inactive | 45.7 | O=C(O)C1=CO[C@@H](O[C@@H]2O[C@H](CO)[C@@H](O)[C@H](O)[C@H]2O)[C@H]2[C@@H]1C[C@@H]1C[C@H]2OC=C1c1ccccc1 [LONIPHENYRUVIRIDOSIDE A] | < 30 | inactive | inactive | inactive | inactive | inactive | inactive | inactive | inactive | inactive |
| inactive | 30.9 | C=C[C@H]1[C@H](O[C@@H]2O[C@H](CO)[C@@H](O)[C@H](O)[C@H]2O)OC=C2C(=O)O[C@H](/C(=C(/O)C(=O)O)c3ccccc3)C[C@@H]21 [LONIPHENYRUVIRIDOSIDE C] | < 30 | inactive | inactive | inactive | inactive | inactive | inactive | inactive | inactive | inactive |
| inactive |  | C=C[C@H]1[C@H](O[C@@H]2O[C@H](CO)[C@@H](O)[C@H](O)[C@H]2O)OC=C(C(=O)OC)[C@H]1/C=C/c1ccc[n+](CCO)c1 [LONIJAPOSIDE J] | < 30 | inactive | inactive | inactive | inactive | inactive | inactive | inactive | inactive | inactive |
| inactive | 25.8 | C=C[C@H]1[C@H](O[C@@H]2O[C@H](CO)[C@@H](O)[C@H](O)[C@H]2O)OC=C2C(=O)O[C@@H](/C(=C(/O)C(=O)O)c3ccccc3)C[C@H]21 [LONIPHENYRUVIRIDOSIDE B] | < 30 | inactive | inactive | inactive | inactive | inactive | inactive | inactive | inactive | inactive |
| inactive |  | C=C[C@H]1[C@H](O[C@@H]2O[C@H](CO)[C@@H](O)[C@H](O)[C@H]2O)OC=C(C(=O)[O-])[C@H]1/C=C/c1ccc[n+](CC(=O)O)c1 [LONIJAPOSIDE K] | 54.6 | inactive | inactive | inactive | inactive | inactive | inactive | inactive | inactive | inactive |

Further lines, the compound ahead of its results:

| SMILES | inhibition [2] | inhibition [4] [%] | inhibition at 10 µM [1] [%] | Activity (A549) | Activity (BGC-823) | Activity (MCF7) | Activity (Bel-7402) | Activity (KETR3) | Activity (HCT-8) | Activity (PC-12) | Activity (Liver microsomes) | Activity [3] |
| --- | --- | --- | --- | --- | --- | --- | --- | --- | --- | --- | --- | --- |
| C=C[C@H]1[C@H](O[C@@H]2O[C@H](CO)[C@@H](O)[C@H](O)[C@H]2O)OC=C(C(=O)OC)[C@H]1/C=C/c1cc(C(=O)[O-])c[n+](C)c1 [LONIJAPOSIDE G] | inactive |  | < 30 | inactive | inactive | inactive | inactive | inactive | inactive | inactive | inactive | inactive |
| C[C@@H]1C(=O)O[C@H]2[C@H](O)[C@@]34[C@H]5C[C@@H](C(C)(C)C)[C@]36[C@@H](OC(=O)[C@@H]6O)O[C@@]4(C(=O)O5)[C@@]12O [GINKOLIDE B] |  |  | 84.3 |  |  |  |  |  |  |  |  |  |
| C=C[C@H]1[C@H](O[C@@H]2O[C@H](CO)[C@@H](O)[C@H](O)[C@H]2O)OC=C(C(=O)O)[C@H]1/C=C/c1cc(C(=O)[O-])c[n+](CC)c1 [LONIJAPOSIDE F] | inactive |  | 87.6 | inactive | inactive | inactive | inactive | inactive | inactive | inactive | inactive | inactive |
| C=C[C@H]1[C@H](O[C@@H]2O[C@H](CO)[C@@H](O)[C@H](O)[C@H]2O)OC=C(C(=O)O)[C@H]1/C=C/c1cc(C(=O)[O-])c[n+](CCCC(=O)O)c1 [DEMETHYL LONIJAPOSIDE A] | inactive |  | < 30 | inactive | inactive | inactive | inactive | inactive | inactive | inactive | inactive | inactive |
| C=C[C@H]1[C@H](O[C@@H]2O[C@H](CO)[C@@H](O)[C@H](O)[C@H]2O)OC=C(C(=O)[O-])[C@H]1/C=C/c1ccc[n+](CCO)c1 [LONIJAPOSIDE I] | inactive |  | 72.1 | inactive | inactive | inactive | inactive | inactive | inactive | inactive | inactive | inactive |
| C=C[C@@H]1/C(=C\Cc2cc(C(=O)[O-])c[n+](CCCC(=O)O)c2)C(C(=O)OC)=CO[C@H]1O[C@@H]1O[C@H](CO)[C@@H](O)[C@H](O)[C@H]1O [LONIJAPOSIDE H] | inactive |  | 68.6 | inactive | inactive | inactive | inactive | inactive | inactive | inactive | inactive | inactive |
| C=C[C@H]1[C@H](O[C@@H]2O[C@H](CO)[C@@H](O)[C@H](O)[C@H]2O)OC=C(C(=O)OC)[C@H]1/C=C/c1cc(C(=O)[O-])c[n+](CC)c1 [LONIJAPOSIDE E] | inactive |  | < 30 | inactive | inactive | inactive | inactive | inactive | inactive | inactive | inactive | inactive |
